# High-throughput results as filed in PubChem BioAssay.
# Only some compounds are listed: those with a hit (about 2.3% of all), similar ones and a draw of the others.
# TRPC4 inh: TRPC4 (mouse) channel inhibition; B-score at 10 µM; actives 0.39% (n = 300,000); HEK293 TRPC4beta/mu-opioid, DAMGO-evoked Fluo4 calcium flux; active compounds read low; Q9QUQ5; AID 2247;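 active = B-score over 3 SD under the library average, no early fluorescence shift, positive overall ratio signal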
#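 Material: HEK293 cells with stable TRPC4beta plus mu-opioid receptor expression; probe or stimulus: DAMGO in two steps, submaximal then maximal; technique: Fluo4 calcium fluorescence by kinetic imaging, 5 s 1 Hz baseline; measure: integrated fluorescence ratio relative to baseline, converted to per-well B score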
# TRPC4 potent: allosteric potentiators of mouse TRPC4 channel; Q9QUQ5; HEK293 TRPC4beta/mu-opioid, DAMGO EC20, Fluo-4 Ca2+ flux; active compounds read high; B-score at 10 µM; actives 0.42% (n = 310,000);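 active = B-score of calcium response area above 5 SD of library B-scores, with initial fluorescence ratio within 5 SD of library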
# TRPC6 activator: mouse TRPC6 channel activation; Q61143; HEK293-TRPC6 membrane potential dye fluorescence; active compounds read high; B-score at 10 µM; actives 0.13% (n = 310,000); AID 2550;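 active = B-score of the integrated fluorescence ratio above library mean plus 3 SD, and starting fluorescence ratio within library mean plus 5 SD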;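 note: higher score means more depolarization so channel activation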
# Target sequence (Q61143 whole entry, looked up): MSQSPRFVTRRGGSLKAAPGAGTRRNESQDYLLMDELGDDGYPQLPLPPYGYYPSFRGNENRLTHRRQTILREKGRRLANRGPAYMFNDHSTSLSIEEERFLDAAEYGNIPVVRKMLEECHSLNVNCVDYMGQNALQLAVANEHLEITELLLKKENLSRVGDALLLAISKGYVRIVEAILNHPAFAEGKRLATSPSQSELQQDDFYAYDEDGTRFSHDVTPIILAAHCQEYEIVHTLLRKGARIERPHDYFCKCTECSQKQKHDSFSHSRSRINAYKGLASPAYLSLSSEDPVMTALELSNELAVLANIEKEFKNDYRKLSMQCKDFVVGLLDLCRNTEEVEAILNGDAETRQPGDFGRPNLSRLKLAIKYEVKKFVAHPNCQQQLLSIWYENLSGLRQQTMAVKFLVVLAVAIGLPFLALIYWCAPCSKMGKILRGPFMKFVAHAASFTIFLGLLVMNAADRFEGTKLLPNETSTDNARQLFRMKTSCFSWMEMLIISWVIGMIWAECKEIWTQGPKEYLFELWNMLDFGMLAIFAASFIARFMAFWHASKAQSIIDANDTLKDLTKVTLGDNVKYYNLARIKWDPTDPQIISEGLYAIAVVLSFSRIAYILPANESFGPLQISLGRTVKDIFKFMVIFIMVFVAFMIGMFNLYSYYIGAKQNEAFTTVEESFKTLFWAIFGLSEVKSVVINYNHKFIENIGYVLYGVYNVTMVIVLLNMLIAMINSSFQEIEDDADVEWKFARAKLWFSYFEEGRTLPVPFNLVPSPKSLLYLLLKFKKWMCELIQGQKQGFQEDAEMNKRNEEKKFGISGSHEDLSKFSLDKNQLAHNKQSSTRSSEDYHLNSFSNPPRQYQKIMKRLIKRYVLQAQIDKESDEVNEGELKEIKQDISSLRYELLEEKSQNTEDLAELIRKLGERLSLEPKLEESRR
# TRPC4 act: opens the mouse TRPC4 cation channel. AID 2237. actives 0.49% (n = 310,000). B-score at 10 µM. HEK293 TRPC4beta/mu-opioid, Fluo4 calcium fluorescence; active compounds read high;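 active = B-score above 5 SD of library B-scores, and initial fluorescence ratio not above library mean plus 5 SD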;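 note: positive B-score marks a calcium rise read as TRPC4 activation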
#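 Material: HEK293 stable line with TRPC4beta plus mu-opioid receptor; technique: Fluo4 calcium-sensitive dye fluorescence, kinetic, 1 Hz baseline; timing: Fluo4 dye loading 45 min at room temperature, 110 s recording; controls: assay buffer as low control, maximal DAMGO as high control; read-out: integrated baseline-normalised fluorescence ratio, converted to per-well B score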
# TRPC6 inhibitor: mouse TRPC6 channel inhibition. HEK293-TRPC6, membrane potential dye, ACh-evoked depolarization; active compounds read low. Q61143. actives 1.1% (n = 310,000). B-score at 10 µM;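 active = B-score under library mean minus 3 SD, initial fluorescence not abnormally high, positive integrated signal ratio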;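 note: B-score derived from integrated fluorescence ratio over the kinetic read; more negative B-score means stronger inhibition of depolarization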
# TRPC4 sel inh 2: mouse TRPC4 off-target activity of TRPC6 inhibitors, second screen; shares compounds with TRPC6 inhibitor; HEK293 TRPC4/MOR, membrane potential dye fluorescence; channel activated by saturating DAMGO dose; inhibition, % at 10 µM; actives 42% (n = 920); AID 2776;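 active = compounds whose fluorescence signal differed from control wells by over 3 SD, either direction, in both duplicate plates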
# TRPC4 spec: mouse TRPC4 off-target activity of TRPC6 inhibitors. shares compounds with TRPC6 inhibitor. HEK293 TRPC4/mu-opioid, membrane potential fluorescence. activity change, negative = inhibition, % at 10 µM. actives 61% (n = 920);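 active = rise or fall in signal beyond 3 SD of buffer-only wells in both replicate plates, either sign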;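 note: integrated kinetic ratio of fluorescence range over baseline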
# HEK293 MPD ctr 2-1: second check of TRPC6 inhibitor effects in parental HEK293 cells; AID 2779; actives 31% (n = 920); signal change vs control, % at 10 µM; parental HEK293 membrane potential dye fluorescence; maximal acetylcholine challenge after compound addition; shares compounds with TRPC6 inhibitor;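 active = membrane potential signal moving either way by over 3 SD of the maximum-effect control, in both duplicate plates, meaning non-specific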
# HEK293 MPD ctr-1: parental HEK293 nonspecific activity of TRPC6 inhibitors; AID 2780; parental HEK293 membrane potential dye fluorescence; membrane potential signal change, % at 10 µM; actives 60% (n = 920); shares compounds with TRPC6 inhibitor;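 active = membrane potential signal shifting up or down by more than 3 SD of buffer-only wells, on both duplicate plates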
# HEK293 MPD ctr-2: counter-screen for TRPC6 modulators: effect in parental HEK293 cells; shares compounds with TRPC6 inhibitor; actives 51% (n = 2,400); membrane potential dye fluorescence; membrane potential signal change, % at 10 µM;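 active = membrane potential signal moves up or down beyond 5 SD from buffer-only wells, on both duplicate plates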
# HEK293 MPD ctr 2-2: parental HEK293 nonspecific activity of TRPC6 modulators, second screen; membrane potential dye fluorescence; after compound, maximal acetylcholine stimulation; shares compounds with TRPC6 inhibitor; inhibition, % at 10 µM; actives 14% (n = 2,400); AID 488926;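 active = membrane potential signal drops by more than 5 SD from the mean control signal, in both duplicate plates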
# TRPC4 ctr mod: mouse TRPC4 off-target activity of TRPC6 modulators | shares compounds with TRPC6 inhibitor | HEK293 TRPC4/mu-opioid, membrane potential fluorescence | percent change from control (negative = decrease, positive = increase), % at 10 µM | actives 69% (n = 2,400) | AID 488927;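 active = membrane potential signal moved up or down beyond 5 SD of buffer control wells, in both duplicate plates, actives on both sides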
# TRPC4/MOR inh 2: second selectivity test of TRPC6 modulators against mouse TRPC4; actives 55% (n = 2,400); AID 488928; HEK293 TRPC4/mu-opioid, membrane potential dye fluorescence; stimulated with maximal-effect DAMGO; inhibition, % at 10 µM; shares compounds with TRPC6 inhibitor;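 active = drop in membrane potential signal beyond 5 SD of the control wells in both duplicate plates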;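 note: TRPC4 counter screen for TRPC6 hits run under conditions tuned for TRPC6 not TRPC4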
# TRPC6 block conf: confirmation of mouse TRPC6 inhibitors; AID 488960; actives 43% (n = 3,300); shares compounds with TRPC6 inhibitor; HEK293-TRPC6, membrane potential dye, ACh-evoked depolarization; inhibition, % at 10 µM;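 active = fluorescence ratio falls more than 5 SD below the full-stimulation control mean, in both duplicate runs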;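 note: integrated fluorescence ratio of peak minus minimum over baseline after agonist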
# TRPC6 act conf: mouse TRPC6 activator confirmation | actives 11% (n = 2,800) | HEK293-TRPC6 membrane potential dye fluorescence, FDSS | shares compounds with TRPC6 inhibitor | activation, % at 10 µM;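 active = ratio signal rise beyond 5 SD above unstimulated control wells' mean, seen in both duplicate runs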
# A number is an active result; i = inactive; nt = no result given.
SMILES,TRPC4 inh,TRPC4 potent,TRPC6 activator,TRPC4 act,TRPC6 inhibitor,HEK293 MPD ctr-2,HEK293 MPD ctr 2-2,TRPC4 ctr mod,TRPC4/MOR inh 2,TRPC6 block conf,TRPC6 act conf,others
O=C1NC(=O)N(c2ccc(F)cc2)C(=O)/C1=C/c1ccsc1,i,i,i,i,-5.49,i,i,i,i,i,nt,
Cc1ccc2c(c1)C1CN(C)CCC1N2C(=O)c1cccnc1Cl (stereo not drawn),i,i,i,i,i,nt,nt,nt,nt,nt,nt,
Cc1cccc(CCNCc2cc3cc(C)cc(C)c3[nH]c2=O)c1,i,i,i,i,-5.92,i,65.0%,-18.0%,93.5%,82.0%,i,
CCOc1ccccc1CNCCc1ccc2c(c1)OCO2,i,i,i,i,i,nt,nt,nt,nt,nt,nt,
CCCN1CCc2cccc3c2[C@H]1Cc1ccc(O)c(O)c1-3,i,i,i,i,-5.57,i,i,i,37.0%,i,i,
CC(=O)Cc1c[nH]c2ccccc12,i,i,i,i,i,nt,nt,nt,nt,nt,nt,
CC(C)CNc1c2c(nc3ccccc13)CCC2,i,i,i,i,i,nt,nt,nt,nt,nt,nt,
COc1ccc(Cc2c(O)[nH]c(=S)[nH]c2=O)cc1,i,i,i,i,i,nt,nt,nt,nt,nt,nt,
COC(=O)COc1ccc(/C=C2\C(=O)NC(=S)N(c3ccc(C)cc3)C2=O)cc1OC,i,i,i,i,i,nt,nt,nt,nt,nt,nt,
CC(Cc1ccccc1Sc1ccccc1O)N(C)C (stereo not drawn),-7,i,i,i,-9.38,nt,nt,nt,nt,i,nt,TRPC4 sel inh 2=37.0%;TRPC4 spec=54.9%;HEK293 MPD ctr 2-1=i;HEK293 MPD ctr-1=12.4%
CCNc1cc(N2CCNCC2)ccc1[N+](=O)[O-],i,35,i,i,-5.69,-214.5%,i,-34.5%,37.5%,i,i,
Cc1ccc(-c2cc(-c3ccccc3)cc(-c3ccccc3)[n+]2-c2ccccc2)cc1,i,33,i,i,-9.6,nt,nt,nt,nt,95.8%,i,TRPC4 sel inh 2=54.0%;TRPC4 spec=14.1%;HEK293 MPD ctr 2-1=i;HEK293 MPD ctr-1=8.2%
CCN1C[C@@]2(COC)C3[C@@H](OC)[C@H]4[C@@H]1[C@@]3(C1C[C@@]3(O)[C@H](OC(=O)c5ccccc5)C1[C@]4(OC(C)=O)[C@@H](O)[C@H]3OC)[C@@H](OC)C[C@H]2O (stereo partly drawn),i,i,i,i,i,nt,nt,nt,nt,nt,nt,
CN1CCc2nc3sc(C#N)c(N)c3c(-c3cccs3)c2C1,i,i,i,i,-9.19,-191.5%,i,-31.5%,34.0%,i,i,
Clc1ccc(C2NCCc3[nH]cnc32)cc1 (stereo not drawn),i,i,i,i,i,nt,nt,nt,nt,nt,nt,
COc1ccc(NC(=O)c2cc([N+](=O)[O-])ccc2N2CCNCC2)cc1,i,i,i,i,i,nt,nt,nt,nt,nt,nt,
CC(=O)c1ccc(NC(=O)N2C[C@H]3C[C@@H](C2)c2cccc(=O)n2C3)cc1,i,i,i,i,i,nt,nt,nt,nt,nt,nt,
Cc1cc(OC(C)C(=O)NCc2ccncc2)c2c3c(c(=O)oc2c1)CCC3 (stereo not drawn),i,i,i,i,i,nt,nt,nt,nt,nt,nt,
CCOc1ccccc1CN1C2CCC1CC(c1ccc(C)cc1)C2 (stereo not drawn),i,i,15.5,i,i,265.0%,i,69.0%,58.5%,i,108.5%,
COc1ccc(-c2cc(-c3ccccc3)[n+](C)c(-c3ccccc3)c2)cc1,i,i,i,i,-5.57,i,i,i,i,i,i,
CCCCn1c(O)c(C(=O)/C=C/c2c[nH]c3ccccc23)c(=O)[nH]c1=O,i,i,247,i,i,941.0%,i,586.0%,i,i,212.5%,
Cc1ccc(NC(=O)[C@@H](NC(=O)N2C[C@H]3C[C@@H](C2)c2cccc(=O)n2C3)C(C)C)cc1,i,i,i,i,i,nt,nt,nt,nt,nt,nt,
CCCCCOc1ccc(C)cc1CN(CCCl)CCCl,i,i,i,i,i,nt,nt,nt,nt,nt,nt,
C[C@H](NC(=O)N1C[C@H]2C[C@@H](C1)c1cccc(=O)n1C2)C(=O)Nc1ccccc1F,i,i,i,i,i,nt,nt,nt,nt,nt,nt,
Cc1cc(OCC(=O)NCc2ccncc2)c2c3c(c(=O)oc2c1)CCCC3,i,i,i,i,i,nt,nt,nt,nt,nt,nt,
SMILES,TRPC4 inh,TRPC4 potent,TRPC6 activator,TRPC4 act,TRPC6 inhibitor,HEK293 MPD ctr-2,HEK293 MPD ctr 2-2,TRPC4 ctr mod,TRPC4/MOR inh 2,TRPC6 block conf,TRPC6 act conf,others
C[n+]1c(-c2ccccc2)c2cc(N)ccc2c2ccc(N)cc21,i,i,i,i,-6.7,-208.5%,80.0%,-73.0%,67.5%,56.5%,i,
CCNCCNc1ccc([N+](=O)[O-])c2cccnc12,i,18,i,i,-5.94,-288.5%,i,-39.5%,54.0%,72.0%,i,
CCCCn1c(C)c(C(=O)OCC)c2c(CN3CCCC3)c(O)ccc21,i,i,i,i,-5.44,i,i,i,58.5%,47.5%,i,
CCCC(CCC)C(=O)OC[N+](C)(C)CCOC(=O)C(O)(c1ccccc1)C1CCCC1 (stereo not drawn),i,i,i,i,-11.1,nt,nt,nt,nt,91.7%,i,TRPC4 sel inh 2=i;TRPC4 spec=i;HEK293 MPD ctr 2-1=-29.0%;HEK293 MPD ctr-1=i
CN1C(=O)C2C[C@@]3(Br)c4ccccc4N(OOSc4ccccc4)[C@H]3N2C(=O)[C@@H]1Cc1ccccc1 (stereo partly drawn),i,i,i,i,i,nt,nt,nt,nt,nt,nt,
CCC(CO)(C(=O)OC1CC2CCC(C1)N2C)c1ccccc1 (stereo not drawn),i,i,i,i,-7.56,nt,nt,nt,nt,88.7%,i,TRPC4 sel inh 2=i;TRPC4 spec=i;HEK293 MPD ctr 2-1=-46.5%;HEK293 MPD ctr-1=i
FC(F)(F)Oc1ccc(NC2=NCCCS2)cc1,i,i,i,i,i,nt,nt,nt,nt,nt,nt,
CCCCCSc1cc(OC)c(CCN(C)C)cc1OC,i,i,i,i,-5.3,i,i,i,51.5%,49.5%,i,
